Key:
[1] = Free radical scavenging assessed as color reduction of DPPH; assay type: functional
In short: (§1)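 DPPH (0.5 mM in ethanol, 1 part) mixed with antioxidant in ethanol/H2O 1:1 (4 parts; 1.25 × 10⁻⁶ to 1.25 × 10⁻³ M solutions); DPPH in reaction 10⁻⁴ M. Room temperature, 20 min; decolorization read at 516 nm. EC50 = concentration giving 50% of blank absorbance, from dose-response curve; mean ± SD of triplicates.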

[2] = Compound was evaluated for its partition between n-octanol and water(pH 7); assay type: physicochemical; settings: buffer
In short: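 100 mM stock in DMSO diluted to 1 mM in 50 mM potassium phosphate buffer (pH 7.0); 5 mL aqueous solution mixed and partitioned with 5 mL n-octanol. Compound in the octanol phase quantified by HPLC (UV 240 nm). Mean ± SD, n = 6.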

[3] = Free radical scavenging assessed as 50% reduction in DPPH absorbance (516 nm); assay type: functional; in short: as §1

| Compound | Scavenging activity [1] | Distribution percent [2] | EC50 [3] |
| --- | --- | --- | --- |
| O=C1C(OP(=O)(O)O)=C(O)O[C@@H]1[C@@H](O)CO | 1.5% |  |  |
| O=C1O[C@H]([C@@H](O)CO)C(O)=C1O [ASCORBIC ACID] | 94.3% | 0.7 | 2.2 10uM |
| O=C1C(OS(=O)(=O)O)=C(O)O[C@@H]1[C@@H](O)CO | 0% |  |  |
| VITAMIN E [listing 1 of 2 here] |  |  | 1.9 10uM |
| CCCCCCCCCCCCCCCC(=O)OC[C@H](O)[C@H]1OC(O)=C(O[C@@H]2OC(CO)[C@@H](O)C(O)[C@@H]2O)C1=O (stereo partly specified) | 76.4% | 87.3 | 4.1 10uM |
| CCCCCCCCCCCCCCCCCC(=O)OC[C@H](O)[C@H]1OC(O)=C(O[C@@H]2OC(CO)[C@@H](O)C(O)[C@@H]2O)C1=O (stereo partly specified) | 77.5% | 84.6 | 4.4 10uM |
| VITAMIN E [listing 2 of 2 here] | 90.9% |  |  |
| CCCCCCCCCCCCCCCC(=O)OC[C@H](O)[C@H]1OC(=O)C(O)=C1O | 95.7% |  |  |
| CCCCCCCCCC(=O)OC[C@H](O)[C@H]1OC(O)=C(O[C@@H]2OC(CO)[C@@H](O)C(O)[C@@H]2O)C1=O (stereo partly specified) | 73.6% | 76.6 | 4.2 10uM |
| CCCCCCCCCCCCCC(=O)OC[C@H](O)[C@H]1OC(O)=C(O[C@@H]2OC(CO)[C@@H](O)C(O)[C@@H]2O)C1=O (stereo partly specified) | 74.1% | 87 | 4.4 10uM |
| CCCC(=O)OC[C@H](O)[C@H]1OC(O)=C(O[C@@H]2OC(CO)[C@@H](O)C(O)[C@@H]2O)C1=O (stereo partly specified) | 69.2% | 4 | 5.9 10uM |
| CCCCCCCC(=O)OC[C@H](O)[C@H]1OC(O)=C(O[C@@H]2OC(CO)[C@@H](O)C(O)[C@@H]2O)C1=O (stereo partly specified) | 76.6% | 43.4 | 5.7 10uM |
| CCCCCCCCCCCC(=O)OC[C@H](O)[C@H]1OC(O)=C(O[C@@H]2OC(CO)[C@@H](O)C(O)[C@@H]2O)C1=O (stereo partly specified) | 76.2% | 83.8 | 4.6 10uM |
| O=C1C(O[C@@H]2OC(CO)[C@@H](O)C(O)[C@@H]2O)=C(O)O[C@@H]1[C@@H](O)CO (stereo partly specified) | 68.9% | 0 | 6.1 10uM |
| CCCCCC(=O)OC[C@H](O)[C@H]1OC(O)=C(O[C@@H]2OC(CO)[C@@H](O)C(O)[C@@H]2O)C1=O (stereo partly specified) | 73.8% | 8.7 | 5.4 10uM |
| CCCCCCCCCCCCCCCC(=O)OC[C@H](O)[C@H]1OC(O)=C(OC(=O)CCCCCCCCCCCCCCC)C1=O | 23.7% |  |  |

— ChEMBL document CHEMBL1135591, “Synthesis and characterization of a series of novel monoacylated ascorbic acid derivatives, 6-O-acyl-2-O-alpha-D-glucopyranosyl-L-ascorbic acids, as skin antioxidants” (J Med Chem, 2002)
